Test results: paper PMC6679720 (Pharmacological research, 2019)
Where two headings read alike, the source gives them in different places.

Experiments:
[1] = type: in vivo, mice; settings: for Cmax in amygdala ECF adjusted for recovery rate: adjusted for recovery rate (4.58%)
In short: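 Male Oxt KO and wildtype C57BL/6J mice, housed singly. The day before, mice were anaesthetised with tribromoethanol and fitted with a jugular catheter and two linear microdialysis probes (18 kDa cut-off) in amygdala and hippocampus. Oxt (12 µg total) was given nasally (2 × 6 μl saline on the rhinarium) or i.p. in 0.1 ml saline. Dialysates were taken every 30 min for 2 h, vacuum-dried without heat, stored at -80°C, and measured unextracted by RIA.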

[2] = cited from earlier work
[3] = Plasma Oxt; type: in vivo, mice; settings: for half-life: male, mouse; for time of return of plasma Oxt concentration to baseline / half-life / AUCG / AUCI / Cmax: plasma; for AUCG / AUCI / Cmax: nasal 12 μg, ELISA, mean ± s.e.m.
In short: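 Male Oxt KO and wildtype C57BL/6J mice received Oxt (12 µg total) nasally (2 × 6 μl saline pipetted bilaterally on the rhinarium) or i.p. (0.1 ml saline). Blood was drawn through a jugular catheter every 30 min for 2 h and double-centrifuged (6000 rpm, 15 min, 4°C). Plasma plus an equal volume of 0.1% TFA was extracted on C18 Sep-Pak columns and assayed by Oxt ELISA. Cmax, T1/2, AUCG (pg*30 min/sample) and AUCI were calculated.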

[4] = cited from earlier work; remark: listed apart in the source
[5] = wildtype C57BL/6J male mice, N = 8
[6] = mice and rats, nonhuman primates, humans

In the case of `CC[C@H](C)[C@@H]1NC(=O)[C@H](Cc2ccc(O)cc2)NC(=O)[C@@H](N)CSSC[C@@H](C(=O)N2CCC[C@H]2C(=O)N[C@@H](CC(C)C)C(=O)NCC(N)=O)NC(=O)[C@H](CC(N)=O)NC(=O)[C@H](CCC(N)=O)NC1=O` [Oxt, oxytocin], the “time of return of Oxt concentration to baseline” value ([1]; Oxt KO mice, amygdala, intraperitoneal injection) is reported as 60 to 90 min, the “time at which Cmax of Oxt occurred” value ([1]; after nasal administration, current study, 30-min sampling) is reported as 30 to 60 min and the “Cmax in amygdala ECF adjusted for recovery rate” value ([1]; intraperitoneal injection, wildtype mice, amygdala) is reported as 0.91 ± 0.27 ng/mL. For the same compound, the “Cmax in amygdala ECF adjusted for recovery rate” value ([1]; nasal administration, wildtype mice, amygdala) was 4.16 ± 1.00 ng/mL, the “time of peak concentration in brain ECF and plasma” value ([1]; nasal and intraperitoneal administration, wildtype mice) was 30 to 60 min and the “time for which Oxt remained detectable in amygdala and hippocampus” value ([1]; nasal, Oxt KO mice) was 90 min. For the same compound, the “share of the total Oxt that reaches the CNS” value ([2]; intravenous injection) was 2×10^−6, the “share of the total Oxt that reaches the CNS” value ([2]; nasal administration) was 5×10^−6 and the “time of return of plasma Oxt concentration to baseline” value ([3]; Oxt KO mice, intraperitoneal injection) was “exceeding 120 minutes”. For the same compound, the “time of return of plasma Oxt concentration to baseline” value ([3]; Oxt KO mice, nasal administration) was 90 to 120 min, the half-life ([3]; C57BL/6J (wildtype), inhaled or intranasal, 12 ug) was 25.8 ± 6 min and the half-life ([3]; C57BL/6J, ip, 12 μg) was 32 ± 9.1 min. The half-life ([3]; Oxt KO, ip, 12 μg) was 34.5 ± 8.9 min, the AUCG ([3]; Oxt KO male mice, N = 7) was 7920 ± 1280b pg*30 min/sample and the AUCI ([3]; Oxt KO male mice, N = 7) was 6120± 1280 pg*30 min/sample. The Cmax ([3]; Oxt KO male mice, N = 7) was 131 ± 29 pg/sample, the AUCG [3, 5] was 23,600 ± 4880a pg*30 min/sample and the AUCI [3, 5] was 17,300 ± 5260 pg*30 min/sample. For the same compound, the Cmax [3, 5] was 398± 101 pg/sample, the “time for which Oxt was detected in circulation” value ([3]; nasal, Oxt KO mice, spiking in the first 30 minutes) was 90 min and the “persistence of the rise of plasma Oxt after nasal application” value ([4]; earlier studies) was 75 to 90 min. The “time of peak of plasma Oxt after nasal application” value ([4]; earlier studies) was 15 to 30 min, the “time of peak of Oxt in circulation after nasal application” value [4, 6] was 15 to 30 min and the “time of return of Oxt in circulation to baseline after nasal application” value [4, 6] was 75 to 90 min. For the same compound, the “time of rise in CSF Oxt after nasal application” value (“time of rise in CSF Oxt” below) ([4]; ref 22, 23, 28) was 15 to 30 min, the “time of rise in CSF Oxt” value ([4]; ref 24) was 75 min and the “time of rise in CSF Oxt” value ([4]; ref 26) was 60 min.
